# Only some compounds are listed: those with a hit (about 4.8% of all), similar ones and a draw of the others.
# UPR CHOP act = apoptotic UPR (CHOP) activation; CHO-CHOP luciferase reporter, luminescence; percent of tunicamycin response over DMSO baseline; activation, % at 10 µM; 330,000 tested, 0.34% active;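 active = at 10 µM dose, activation of 40% or more, normalized to positive control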
#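 System: CHO CHOP reporter cells. Amount: 500 cells per well. Buffer or medium: F12 medium, 10% FBS. Compound dosing: one dose, 10 µM in 0.5% DMSO. Incubation: 6 h compound exposure at 37 °C after overnight seeding. Technique: Steady-Glo luciferase luminescence. Benchmarks: tunicamycin and DMSO controls.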
# Beta apoptosis = blocks beta cell apoptosis. INS-1E cytokine-induced death, ATP luminescence, 48 h; percent of positive-control rescue, neutral wells zero. 300,000 tested, 0.8% active. protection from apoptosis, % (concentration not given with the values);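 active = Every replicate reaches about 75%, or at least half do and their mean reaches it too, limit read from the data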;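 also: higher means more ATP so stronger rescue from cytokine killing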
# CSC inhib = cancer stem cell inhibition; cancer stem cell-like cells viability, luminescence; inhibition, % at 7.5 µM; 300,000 tested, 1.1% active; in the data active = inhibition above about 75%; tested in HMLE shEcad cells
# SKKanGAS inh = blocks kanamycin growth of S. pyogenes SKKanGAS strain; BacTiter-Glo, 6 h; inhibition, % at 7.5 µM; 300,000 tested, 1.3% active; AID 1662;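 active = mean replicate score, as percent of positive control median, at least 50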;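 also: strain carries kanamycin resistance gene driven by streptokinase promoter and grows in 40 µg/ml kanamycin; loss of luminescence reflects streptokinase promoter inhibition or plain growth inhibition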
# Mdm2 MdmX PPI = inhibitors of human Mdm2/MdmX interaction. AID 485346. SaOS-2 split-luciferase Mdm2/MdmX complementation, luminescence. 330,000 tested, 3% active. O15151+Q00987. inhibition, % at 8 µM;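 active = inhibition of at least 50% at 8 µM in the primary screen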
# Target sequence (O15151 whole entry, looked up): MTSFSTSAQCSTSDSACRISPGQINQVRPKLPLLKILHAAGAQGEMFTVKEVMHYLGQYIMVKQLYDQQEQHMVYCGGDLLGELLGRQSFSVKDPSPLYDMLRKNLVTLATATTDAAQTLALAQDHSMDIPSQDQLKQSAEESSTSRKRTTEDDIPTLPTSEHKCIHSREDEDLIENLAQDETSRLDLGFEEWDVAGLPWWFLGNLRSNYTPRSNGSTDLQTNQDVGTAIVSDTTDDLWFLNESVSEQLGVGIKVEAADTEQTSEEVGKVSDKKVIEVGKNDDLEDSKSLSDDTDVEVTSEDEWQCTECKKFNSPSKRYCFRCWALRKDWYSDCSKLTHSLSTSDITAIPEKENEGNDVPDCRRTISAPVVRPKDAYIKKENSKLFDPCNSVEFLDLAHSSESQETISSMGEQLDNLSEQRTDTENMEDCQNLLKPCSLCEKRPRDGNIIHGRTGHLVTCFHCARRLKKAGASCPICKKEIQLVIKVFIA
# Target sequence (Q00987 whole entry, looked up): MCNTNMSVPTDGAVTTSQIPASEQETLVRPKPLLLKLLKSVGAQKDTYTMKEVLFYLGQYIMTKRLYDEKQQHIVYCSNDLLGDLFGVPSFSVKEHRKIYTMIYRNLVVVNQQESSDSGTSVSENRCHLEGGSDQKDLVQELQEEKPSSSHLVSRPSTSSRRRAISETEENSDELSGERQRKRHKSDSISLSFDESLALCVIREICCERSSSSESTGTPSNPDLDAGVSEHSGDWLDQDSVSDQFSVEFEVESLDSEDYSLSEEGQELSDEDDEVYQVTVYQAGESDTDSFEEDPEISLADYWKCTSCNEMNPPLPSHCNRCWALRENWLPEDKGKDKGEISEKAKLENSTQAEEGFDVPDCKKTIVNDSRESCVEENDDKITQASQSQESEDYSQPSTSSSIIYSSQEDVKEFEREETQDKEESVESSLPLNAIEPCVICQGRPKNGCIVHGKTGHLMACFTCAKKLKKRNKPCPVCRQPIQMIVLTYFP
# UPR XBP1 act = adaptive UPR (XBP1) activation | CHO-XBP1 luciferase reporter, IRE1-XBP1 UPR activation, luminescence; percent of tunicamycin response, DMSO as zero | activation, % at 20 µM | 330,000 tested, 0.33% active;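 active = versus positive control, 20 µM dose yields 30% or more activation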
#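 Material: IRE1-XBP1 luciferase reporter CHO line / Quantity: one thousand reporter cells per well / Buffer or medium: F12 with 10% serum / Compound: 20 µM single concentration, DMSO 1% / Times: 6 h treatment, 37 °C / Detection: Steady-Glo luciferase glow luminescence, 10 min after reagent addition / Benchmarks: tunicamycin high, DMSO low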
# Mdm2 MdmX conf = human Mdm2/MdmX binding inhibition, confirmed; shares compounds with Mdm2 MdmX PPI; luminescent assay; inhibition, % at 8 µM; 10,000 tested, 55% active; AID 489028; in the data active = inhibition above about 40%
# FLuc counter = counter-screen for Mdm2/MdmX inhibitors: full-length luciferase; SaOS-2 full-length luciferase counterscreen, luminescence; AID 504607; inhibition, % at 8 µM; shares compounds with Mdm2 MdmX PPI; 6,200 tested, 77% active;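 active = mean inhibition at 8 µM reaching about 37%, which flags the compound as non-specific, limit read from the data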;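 also: p53-null SaOS-2 cells with luciferase driven by a doxycycline-inducible promoter; compound on cells about two nights before reading with doxycycline added after day one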
# Hits are given with their value; – = inactive; · = not tested or not shown.
SMILES,UPR CHOP act,Beta apoptosis,CSC inhib,SKKanGAS inh,Mdm2 MdmX PPI,UPR XBP1 act,Mdm2 MdmX conf,FLuc counter
COc1ccc(C(=O)c2sc(Nc3ccccc3)nc2C)cc1,–,·,·,–,–,–,·,·
CCCn1c(N2CCN(CC(=O)c3c(C)n(C)c4ccc(OC)cc34)CC2)nc2c1c(=O)[nH]c(=O)n2C,–,·,·,–,54.8,–,–,·
CC(C)(C)c1nc(NCCO)c2nnn(Cc3ccccc3)c2n1,–,–,–,–,–,–,·,·
O=C(NCc1cccs1)c1ccc(CS(=O)Cc2cccc(Cl)c2)o1 (stereo unspecified),–,–,–,–,–,–,·,·
COc1ccc(Nc2nc(-c3ccccc3)nc3ccccc23)cc1,–,·,–,–,–,–,·,·
Cc1ccc2c(C)nc(Nc3nc(CSc4nc5ccccc5[nH]4)cc(=O)[nH]3)nc2c1,–,90.1,–,–,59.4,–,57.9,–
CN(C)C(=O)COc1ccc2ccc(=O)oc2c1,–,·,–,–,–,–,·,·
O=[N+]([O-])c1cc([N+](=O)[O-])c(Oc2cccnc2Br)cc1NN1CCCCC1,–,–,–,–,56,–,–,·
COC(=O)Nc1nc(-c2ccccc2)c(C(=O)c2ccccc2)s1,–,–,–,–,61,–,54,95
CC(Oc1ccccc1)C(=O)Nc1ccc(F)c(S(=O)(=O)N2CCOCC2)c1 (stereo unspecified),–,·,·,·,–,–,·,·
CCN(CCNCC(O)COc1ccccc1C(C)C)c1cccc(C)c1 (stereo unspecified),–,–,99.9,–,68.5,–,41.5,74.7
FC(F)(F)c1cccc(NC(=S)N(CCCN2CCCC2)Cc2cccn2Cc2ccc(Cl)cc2)c1,–,–,130,–,96,–,54,–
COc1ccc(N2CC(O)=C(c3nc(-c4ccc(Cl)cc4)cs3)C2=N)cc1,–,–,–,–,52.8,85.2,41.5,62.6
Nc1ccc(N(CCO)CCO)cc1,–,–,–,–,–,–,·,·
O=C(Nc1nc(-c2cc(Cl)sc2Cl)cs1)c1ccc(Br)s1,–,·,–,–,79.6,–,–,·
Cc1ccc(OC(F)F)c(NC(=O)Nc2cccc(C(F)(F)F)c2)c1,–,–,–,–,88,–,59,–
Cc1nc(/C(N)=N/OC(=O)c2c(-c3ccccc3Cl)noc2C)cs1,–,–,–,–,93,–,76,96
CNC(=O)c1ccc(NC(=O)c2cc(S(=O)(=O)N(C)C)ccc2N2CCCC2)cc1,–,–,·,·,–,–,·,·
O=C(Nc1ccc2nc3n(c(=O)c2c1)CCCC3)c1cncc(Br)c1,–,–,–,–,–,–,·,·
c1cnc2c(c1)ccc1cccnc12,–,–,–,–,77,–,82,50
Cc1ccccc1NC(=O)Cc1nnc(NC(=O)Nc2ccccc2F)s1,–,–,–,–,77,–,–,·
COc1ccc([C@H]2CC(=O)C=C(c3ccc(OC)cc3OC)C2)cc1,–,–,–,·,51,–,–,98
Oc1ccc(C[C@@H]2CNCCN2CCc2cc(C(F)(F)F)cc(C(F)(F)F)c2)cc1,–,–,–,–,–,–,·,·
CC(C)c1ccc(-c2csc3ncnc(N4CCN(C)CC4)c23)cc1,–,–,–,–,58,–,57,39
O=C1NC[C@H](c2ccccc2)OC(=O)[C@@H](Cc2ccc(F)cc2)CC/C=C/C[C@H]1CC(=O)N(CCO)Cc1ccccc1,–,–,–,·,78,–,50,62
SMILES,UPR CHOP act,Beta apoptosis,CSC inhib,SKKanGAS inh,Mdm2 MdmX PPI,UPR XBP1 act,Mdm2 MdmX conf,FLuc counter
Cc1ccc(Cn2c(O)c(N=NC(=S)Nc3ccccc3F)c3cc(S(=O)(=O)N4CCOCC4)ccc32)cc1,·,·,·,–,·,·,·,·
CN(Cc1ccccc1)C(=O)c1[nH]cnc1C(=O)Nc1nccs1,–,–,–,·,–,–,·,·
CCC(=O)N1CCN(c2ccc(NC(=O)COc3ccc(CC)cc3)cc2)CC1,–,–,–,–,–,–,·,·
Cc1cc2cc3c(=O)[nH]c(=O)[nH]c3nc2cc1C,–,–,–,–,53.1,–,–,·
CCN1CCN(Cc2ccc(NC(=O)c3cc(NC(=O)N4CCNC4=O)cc(OC)c3)cc2C(F)(F)F)CC1,–,–,–,–,76,–,50,68
O=C(/C=C/c1cccc([N+](=O)[O-])c1)c1ccco1,–,–,–,–,–,–,·,·
Cn1c(Oc2ccc(F)cc2)c(C=O)c2ccccc21,–,–,–,–,–,–,·,·
CC[C@]1(C(=O)OC)[C@H]2C(=O)N(Cc3ccccc3)C(=O)[C@H]2[C@H]2CN=C(SCc3ccc(C)cc3)N21,–,·,·,·,93,–,88,49
N/C(=N\OC(=O)c1ccc2c(c1)OCO2)c1cccc(Br)c1,–,–,–,–,–,–,·,·
N/C(=N\OC(=O)c1cc(Br)ccc1Cl)c1ccccn1,–,·,–,–,–,–,·,·
COc1ccccc1C(CCNCc1ccccc1)c1ccc(OC(C)C)cc1 (stereo unspecified),–,–,–,–,60.7,–,–,·
CN(Cc1ccc(C(F)(F)F)cc1)C(=O)C1CC(=O)N(Cc2ccco2)C1 (stereo unspecified),–,–,–,·,–,–,·,·
Cc1ccc(S(=O)(=O)N2c3ccccc3OCC2c2ccccc2)cc1 (stereo unspecified),–,–,–,–,55.8,–,57.5,55.4
Cc1cc(OCc2nc(-c3ccc(NC(=O)c4cccnc4)cc3)no2)ccc1Cl,–,125.5,–,–,62.4,–,–,·
O=C1N(c2ccccc2C(F)(F)F)O[C@]1(c1ccccc1)C1CCCCC1,–,–,–,·,85.4,–,62.0,50.8
CCN(CC(=O)Nc1ccc(OC)cc1)C(=O)CSCc1c(C)noc1C,–,–,·,·,–,–,·,·
Cc1sc(NC(=O)Cc2ccc3c(c2)OCO3)nc1-c1ccc2c(c1)CCN2C(=O)c1ccccc1F,–,–,–,–,54,–,–,·
Clc1cccc(Cl)c1Cn1cnc2c(N3CCCCCC3)ncnc21,–,–,–,–,78.5,–,–,·
CCC1CCCCN1S(=O)(=O)c1ccc(C(=O)Nc2nnc(-c3ccccc3Cl)o2)cc1 (stereo unspecified),–,–,·,110,63,–,–,·
O=C(NCC(=O)N1CCN(Cc2ccccc2)CC1)c1ccc(Br)o1,–,–,–,–,–,–,·,·
CCn1c(=O)n(CC)c2cc(N3CCCC3)c(NC(=O)c3cc(Br)ccc3OC)cc21,–,–,–,65,75,–,–,·
Cc1ccc(NC(=O)c2nc[nH]c2C(=O)N[C@H](C)c2ccccc2)cc1,–,–,–,·,–,–,·,·

# Screening results (PubChem)
